Measurements taken from ChEMBL document CHEMBL4261600 (Eur J Med Chem, 2018).
The source made the active and inactive calls.

Assays:
MOLM-14 = assay: Antiproliferative activity against human MOLM14 cells after 72 hrs by Celltiter-Glo assay; format: functional; conditions: MOLM-14, 72 h
Outline: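 Cells seeded at 3000/well in 96-well plates, exposed to serially diluted compound for 72 h at 37 °C, 5% CO2. Viability read by CellTiter-Glo luminescence and normalized to DMSO control. GI50 derived from curve fit, mean of three independent measurements. Culture media: DMEM/10% FBS for adherent lines; IMDM for MV4-11 and MEC-1/2; RPMI 1640 for suspension lines and CHL.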

HL-60 = assay: Induction of apoptosis in human HL60 cells assessed as decrease in BCL-2 level up to 3 uM after 2 hrs by immunoblotting analysis; format: functional, cell-based
[1] = MRT (0 to infinity) in mouse at 10 mg/kg, po by LC-MS/MS analysis; format: ADME, organism-based; conditions: in vivo
[2] = biological target: Cytoplasmic tyrosine-protein kinase BMX (Homo sapiens) (UniProt P51813); assay: Binding affinity to wild-type human full length BMX (M1 to H675 residues) expressed in bacterial expression system assessed as remaining unbound target protein level at 1000 nM by Kinomescan method relative to control
Outline: (§1)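 Single-point competition binding screen across a panel of 468 kinases and mutants, with the inhibitor at 1 μM. Binding is read out as percent of a DMSO control, and targets below 1 percent control were classed as strong binders.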

[3] = biological target: Cyclin-dependent kinase 8 (Homo sapiens) (UniProt P49336); assay: Binding affinity to wild-type human partial length CDK8 (M1 to T360 residues) expressed in bacterial expression system assessed as remaining unbound target protein level at 1000 nM by Kinomescan method relative to control
[4] = biological target: Casein kinase II subunit alpha' (Homo sapiens) (UniProt P19784); assay: Binding affinity to wild-type human full length CSNK2A2 (M1 to R350 residues) expressed in mammalian expression system assessed as remaining unbound target protein level at 1000 nM by Kinomescan method relative to control
Outline: (§2)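 KINOMEscan competition binding profile across a panel of 468 kinases and mutants, with the inhibitor tested at a single concentration of 1 μM. Binding is reported as percent of control, meaning signal relative to a DMSO control.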

[5] = biological target: Ephrin type-A receptor 1 (Homo sapiens) (UniProt P21709); assay: Binding affinity to wild-type human partial length EPHA1 (V588 to I913 residues) expressed in bacterial expression system assessed as remaining unbound target protein level at 1000 nM by Kinomescan method relative to control
Outline: (§3)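 KINOMEscan binding panel of 468 kinases/mutants. Inhibitor was tested at a single concentration of 1 μM. Binding is reported as percent of control, defined relative to a DMSO control.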

[6] = tested on: Receptor-type tyrosine-protein kinase FLT3 (Homo sapiens), P36888 [K663Q]; assay: Binding affinity to human partial length FLT3 K663Q mutant (V592 to Y969 residues) expressed in bacterial expression system assessed as remaining unbound target protein level at 1000 nM by Kinomescan method relative to control
Outline: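 KINOMEscan competition-binding profiling across the panel of 468 kinases and mutants, with inhibitor tested at 1 μM. Binding is expressed as percent of control, with DMSO as the reference control.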

[7] = biological target: Mitogen-activated protein kinase kinase kinase kinase 5 (Homo sapiens) (UniProt Q9Y4K4); assay: Binding affinity to wild-type human partial length MAP4K5 (M1 to P297 residues) expressed in bacterial expression system assessed as remaining unbound target protein level at 1000 nM by Kinomescan method relative to control; outline: as §3
[8] = biological target: Dual specificity mitogen-activated protein kinase kinase 2 (Homo sapiens) (UniProt P36507); assay: Binding affinity to wild-type human full length MEK2 (M1 to V400 residues) expressed in mammalian expression system assessed as remaining unbound target protein level at 1000 nM by Kinomescan method relative to control; outline: as §2
[9] = biological target: Serine/threonine-protein kinase 26 (Homo sapiens) (UniProt Q9P289); assay: Binding affinity to wild-type human full length MST4 (M1 to P416 residues) expressed in mammalian expression system assessed as remaining unbound target protein level at 1000 nM by Kinomescan method relative to control; outline: as §1
[10] = biological target: Muscle, skeletal receptor tyrosine-protein kinase (Homo sapiens) (UniProt O15146); assay: Binding affinity to wild-type human partial length MUSK (M553 to V869 residues) expressed in bacterial expression system assessed as remaining unbound target protein level at 1000 nM by Kinomescan method relative to control
[11] = biological target: Myosin light chain kinase, smooth muscle (Homo sapiens) (UniProt Q15746); assay: Binding affinity to wild-type human full length MYLK (M854 to E1845 residues) expressed in mammalian expression system assessed as remaining unbound target protein level at 1000 nM by Kinomescan method relative to control; outline: as §2
[12] = biological target: Serine/threonine-protein kinase Nek9 (Homo sapiens) (UniProt Q8TD19); assay: Binding affinity to wild-type human partial length NEK9 (P32 to R328 residues) expressed in bacterial expression system assessed as remaining unbound target protein level at 1000 nM by Kinomescan method relative to control
[13] = biological target: Serine/threonine-protein kinase N1 (Homo sapiens) (UniProt Q16512); assay: Binding affinity to wild-type human partial length PKN1 (E598 to C948 residues) expressed in bacterial expression system assessed as remaining unbound target protein level at 1000 nM by Kinomescan method relative to control
[14] = biological target: cGMP-dependent protein kinase 2 (Homo sapiens) (UniProt Q13237); assay: Binding affinity to wild-type human partial length PRKG2 (S422 to F762 residues) expressed in mammalian expression system assessed as remaining unbound target protein level at 1000 nM by Kinomescan method relative to control
[15] = biological target: Serine/threonine-protein kinase RIO1 (Homo sapiens) (UniProt Q9BRS2); assay: Binding affinity to wild-type human full length RIOK1 (M1 to K568 residues) expressed in bacterial expression system assessed as remaining unbound target protein level at 1000 nM by Kinomescan method relative to control
Outline: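 Profiled in a KINOMEscan binding panel with the inhibitor at a single concentration of 1 μM. Binding to each kinase was read out as percent of control, relative to a DMSO control. Strong binders were defined as those with a percent control value below 1.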

[16] = biological target: Tyrosine-protein kinase SYK (Homo sapiens) (UniProt P43405); assay: Binding affinity to wild-type human partial length SYK (D354 to N635 residues) expressed in bacterial expression system assessed as remaining unbound target protein level at 1000 nM by Kinomescan method relative to control
[17] = biological target: Angiopoietin-1 receptor (Homo sapiens) (UniProt Q02763); assay: Binding affinity to wild-type human partial length TIE2 (N804 to T1112 residues) expressed in bacterial expression system assessed as remaining unbound target protein level at 1000 nM by Kinomescan method relative to control
Homo sapiens = species: Homo sapiens; assay: Selectivity ratio of IC50 for recombinant full length His-tagged human CDK2/CyclinA to IC50 for recombinant full length His-tagged human CDK9/CyclinT1
[18] = tested on: Mitogen-activated protein kinase kinase kinase 12 (DLK); assay: Binding affinity to wild-type human full length DLK (M1 to P859 residues) expressed in mammalian expression system assessed as remaining unbound target protein level at 1000 nM by Kinomescan method relative to control

COCCN[C@H]1CC[C@H](Nc2cc(-c3csc(NCC4(C#N)CCOCC4)n3)c(Cl)cn2)CC1
GI50 (MOLM-14): 1.1 nM
Activity (HL-60): inactive
MRT inf [1]: 3.48 h
Activity [2]: 92%
Activity [3]: 100%
Activity [4]: 99%
Activity [5]: 39%
Activity [6]: 97%
Activity [7]: 95%
Activity [8]: 95%
Activity [9]: 96%
Activity [10]: 100%
Activity [11]: 71%
Activity [12]: 89%
Activity [13]: 87%
Activity [14]: 100%
Activity [15]: 79%
Activity [16]: 93%
Activity [17]: 89%
Ratio IC50 (Homo sapiens): > 1000
Activity [18]: 100%
